Test results: ChEMBL document CHEMBL1140321, “Synthesis and biological evaluation of acyclic 3-[(2-hydroxyethoxy)methyl] analogues of antiviral furo- and pyrrolo[2,3-d]pyrimidine nucleosides” (J Med Chem, 2005)

Key:
HEL [1] = assay: Concentration required to inhibit cell proliferation in HEL cells by 50%; type: functional; details: Homo sapiens
HEL [2] = assay: Concentration required to cause a microscopically visible alteration of cell morphology in HEL cells; type: functional; details: Homo sapiens
HEL [3] = assay: Concentration required to inhibit vesicular stomatitis virus induced cytopathogenicity in HEL cells by 50%; type: functional, cell-based; details: Homo sapiens
HEL [4] = assay: Concentration required to inhibit human cytomegalovirus strain AD169 induced cytopathogenicity in HEL cells by 50%; type: functional, cell-based
HEL [5] = assay: Concentration required to inhibit human cytomegalovirus strain Davis induced cytopathogenicity in HEL cells by 50%; type: functional, cell-based
HEL [6] = assay: Concentration required to inhibit vaccinia virus induced cytopathogenicity in HEL cells by 50%; type: functional, cell-based; details: Homo sapiens
HEL [7] = assay: Concentration required to inhibit herpes simplex virus type 1 induced cytopathogenicity in HEL cells by 50%; type: functional, cell-based; details: Homo sapiens
HEL [8] = assay: Concentration required to inhibit herpes simplex virus type 2 induced cytopathogenicity in HEL cells by 50%; type: functional, cell-based; details: Homo sapiens
HEL [9] = assay: Concentration required to inhibit Varicella-Zoster virus (strain 07/1) induced cytopathogenicity in HEL cells by 50%; type: functional, cell-based; details: Homo sapiens
HEL [10] = assay: Concentration required to inhibit Varicella-Zoster virus (strain OKA) induced cytopathogenicity in HEL cells by 50%; type: functional, cell-based; details: Homo sapiens
CCRF-CEM [11] = assay: Concentration required to inhibit human immunodeficiency virus-2 (strain ROD) induced cytopathogenicity in CEM cells by 50%; type: functional, cell-based
In short: (§1)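 Human CEM cells (~3 × 10^5 cells/cm³) were infected with 100 CCID50/mL of HIV-1(IIIB) or HIV-2(ROD) and seeded into wells with compound dilutions. After 4 days at 37 °C, HIV-induced giant-cell formation was examined microscopically and EC50 was taken as the concentration giving 50% inhibition.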

CCRF-CEM [12] = assay: Concentration required to inhibit human immunodeficiency virus-1 (strain IIIb) induced cytopathogenicity in CEM cells by 50%; type: functional, cell-based; in short: as §1
HEL [13] = assay: Concentration required to inhibit HEL cell proliferation by 50%; type: functional; details: Homo sapiens

| SMILES | CC50 (HEL [1]) | MCC (HEL [2]) | EC50 (HEL [3]) | EC50 (HEL [4]) | EC50 (HEL [5]) | EC50 (HEL [6]) | EC50 (HEL [7]) | EC50 (HEL [8]) | EC50 (HEL [9]) | EC50 (HEL [10]) | EC50 (CCRF-CEM [11]) | EC50 (CCRF-CEM [12]) | CC50 (HEL [13]) |
| --- | --- | --- | --- | --- | --- | --- | --- | --- | --- | --- | --- | --- | --- |
| CCCCCCCCCCCc1cc2cn(COCCO)c(O)nc-2n1 | 41 µM | 80 µM | > 40 µM | > 16 µM | > 16 µM | > 40 µM | > 40 µM | > 40 µM | 10 µM | 16 µM | > 10 µM | > 10 µM | – |
| CCCCCCCCc1cc2cn(COCCO)c(=O)nc2o1 | > 200 µM | ≥ 80 µM | > 16 µM | 31 µM | 10 µM | > 16 µM | > 16 µM | > 16 µM | > 16 µM | 11 µM | > 50 µM | > 50 µM | – |
| CCCCCC#Cc1cc2cn(COCCO)c(=O)nc2o1 | > 50 µM | ≥ 100 µM | > 200 µM | > 20 µM | 58 µM | > 200 µM | > 200 µM | > 200 µM | > 50 µM | > 50 µM | > 50 µM | > 50 µM | – |
| CCCCCCCCCCc1cc2cn(COCCO)c(=O)nc2o1 | > 200 µM | 400 µM | > 16 µM | > 400 µM | > 80 µM | > 16 µM | > 16 µM | > 16 µM | > 80 µM | > 80 µM | > 250 µM | > 250 µM | – |
| CCCCCCCCCc1cc2cn(COCCO)c(=O)nc2o1 | ≥ 100 µM | ≥ 16 µM | > 200 µM | > 400 µM | > 400 µM | > 200 µM | > 200 µM | > 200 µM | 10 µM | 41 µM | > 250 µM | > 250 µM | – |
| OCCOCn1cc2ccnc-2nc1O | > 200 µM | > 400 µM | > 400 µM | > 400 µM | > 400 µM | > 400 µM | > 400 µM | > 400 µM | > 400 µM | > 400 µM | > 250 µM | > 250 µM | – |
| CCCCCc1cc2cn(COCCO)c(O)nc-2n1 | > 200 µM | > 400 µM | > 400 µM | > 400 µM | > 400 µM | > 400 µM | > 400 µM | > 400 µM | > 400 µM | > 400 µM | > 250 µM | > 250 µM | – |
| CCCCC#Cc1cc2cn(COCCO)c(=O)nc2o1 | > 50 µM | > 100 µM | > 200 µM | > 100 µM | > 100 µM | > 200 µM | > 200 µM | > 200 µM | > 50 µM | > 50 µM | > 50 µM | > 50 µM | – |
| CCCCCc1cc2cn(COCCO)c(=O)nc2o1 | > 200 µM | > 400 µM | > 400 µM | > 400 µM | > 400 µM | > 400 µM | > 400 µM | > 400 µM | > 400 µM | > 400 µM | > 250 µM | > 50 µM | – |
| O=c1nc2occc2cn1COCCO | > 200 µM | > 400 µM | > 400 µM | > 400 µM | > 400 µM | > 400 µM | > 400 µM | > 400 µM | > 400 µM | > 100 µM | > 250 µM | > 250 µM | – |
| CCCCCCCCC#Cc1cc2cn(COCCO)c(=O)nc2o1 | 42 µM | ≥ 20 µM | > 40 µM | > 4 µM | 5.2 µM | > 40 µM | > 40 µM | > 40 µM | 8.5 µM | > 5 µM | > 10 µM | > 10 µM | – |
| CCCCCCCCCC#Cc1cc2cn(COCCO)c(=O)nc2o1 | > 50 µM | ≥ 20 µM | > 40 µM | > 4 µM | 5.2 µM | > 40 µM | > 40 µM | > 40 µM | 7.1 µM | 2.6 µM | > 10 µM | > 10 µM | – |
| CCCCc1cc2cn(COCCO)c(=O)nc2o1 | > 200 µM | > 400 µM | > 400 µM | > 400 µM | > 400 µM | > 400 µM | > 400 µM | > 400 µM | > 400 µM | ≥ 100 µM | > 250 µM | > 250 µM | – |
| CCCCCCc1cc2cn(COCCO)c(O)nc-2n1 | > 200 µM | > 400 µM | > 80 µM | 400 µM | 253 µM | > 80 µM | > 80 µM | > 80 µM | 151 µM | 206 µM | > 50 µM | > 50 µM | – |
| CCCCCCCCCc1cc2cn(COCCO)c(O)nc-2n1 | – | > 80 µM | > 80 µM | > 16 µM | > 16 µM | > 80 µM | > 80 µM | > 80 µM | > 16 µM | > 16 µM | > 50 µM | > 50 µM | – |
| CCCCCCCCCCCc1cc2cn(COCCO)c(=O)nc2o1 | 132 µM | 80 µM | > 40 µM | > 16 µM | > 16 µM | > 40 µM | > 40 µM | > 40 µM | > 16 µM | > 16 µM | > 250 µM | > 250 µM | – |
| C#Cc1cn(COCCO)c(=O)[nH]c1=O | – | > 400 µM | > 400 µM | > 400 µM | > 400 µM | > 400 µM | > 400 µM | > 400 µM | > 400 µM | > 400 µM | > 250 µM | > 250 µM | > 200 µM |
| CCCCCCCCCCc1cc2cn(COCCO)c(O)nc-2n1 | 32 µM | 80 µM | > 16 µM | 5.1 µM | 1.8 µM | > 16 µM | > 16 µM | > 16 µM | 5.8 µM | 6.4 µM | > 10 µM | > 10 µM | – |
| CCCCCCCc1cc2cn(COCCO)c(=O)nc2o1 | 140 µM | 400 µM | > 200 µM | > 80 µM | > 80 µM | > 200 µM | > 200 µM | > 200 µM | > 80 µM | > 80 µM | > 50 µM | > 50 µM | – |
| CCCCCCCCc1cc2cn(COCCO)c(O)nc-2n1 | 65 µM | 80 µM | > 80 µM | > 16 µM | > 16 µM | > 80 µM | > 80 µM | > 80 µM | > 16 µM | > 16 µM | > 50 µM | > 50 µM | – |
| CCCCCCCc1cc2cn(COCCO)c(O)nc-2n1 | 119 µM | ≥ 400 µM | > 200 µM | > 400 µM | 400 µM | > 200 µM | > 200 µM | > 200 µM | 156 µM | 149 µM | > 250 µM | > 250 µM | – |
| CCCCCCC#Cc1cc2cn(COCCO)c(=O)nc2o1 | > 50 µM | > 200 µM | > 200 µM | 40 µM | > 20 µM | > 200 µM | > 200 µM | > 200 µM | 100 µM | 100 µM | – | > 50 µM | – |
| CCCCc1cc2cn(COCCO)c(O)nc-2n1 | > 200 µM | > 400 µM | > 400 µM | > 400 µM | > 400 µM | > 400 µM | > 400 µM | > 400 µM | > 400 µM | > 400 µM | > 250 µM | > 250 µM | – |
| CCCCCCCC#Cc1cc2cn(COCCO)c(=O)nc2o1 | > 50 µM | 200 µM | > 40 µM | > 20 µM | > 20 µM | > 40 µM | > 40 µM | > 40 µM | > 20 µM | > 20 µM | > 10 µM | > 10 µM | – |
| CCCCCCc1cc2cn(COCCO)c(=O)nc2o1 | > 200 µM | ≥ 400 µM | > 16 µM | > 80 µM | > 80 µM | > 16 µM | > 16 µM | > 16 µM | 151 µM | 173 µM | > 50 µM | > 50 µM | – |
| O=c1[nH]c(=O)n([C@H]2C[C@H](O)[C@@H](CO)O2)cc1/C=C/Br [BRIVUDINE] | ≥ 400 µM | > 400 µM | > 500 µM | > 100 µM | > 100 µM | 60 µM | 0.16 µM | 300 µM | > 108 µM | 0.03 µM | > 50 µM | > 50 µM | – |
